Where a SMILES comes first, the peptide text is derived from it. [ ]: non-standard residue; d: D form. The star is where a group is joined. 1Nal = N[C@@H](Cc1cccc2ccccc12)C(=O)O; Leu(ol) = CC(C)C[C@H](N)CO; Cbz = O=C(OCc1ccccc1)*
These compounds were tested against T1, Renin (Homo sapiens) (UniProt P00797) (assay: Tested for the inhibition of human plasma renin at 10e-4 M concentration).
T1 sequence (whole entry): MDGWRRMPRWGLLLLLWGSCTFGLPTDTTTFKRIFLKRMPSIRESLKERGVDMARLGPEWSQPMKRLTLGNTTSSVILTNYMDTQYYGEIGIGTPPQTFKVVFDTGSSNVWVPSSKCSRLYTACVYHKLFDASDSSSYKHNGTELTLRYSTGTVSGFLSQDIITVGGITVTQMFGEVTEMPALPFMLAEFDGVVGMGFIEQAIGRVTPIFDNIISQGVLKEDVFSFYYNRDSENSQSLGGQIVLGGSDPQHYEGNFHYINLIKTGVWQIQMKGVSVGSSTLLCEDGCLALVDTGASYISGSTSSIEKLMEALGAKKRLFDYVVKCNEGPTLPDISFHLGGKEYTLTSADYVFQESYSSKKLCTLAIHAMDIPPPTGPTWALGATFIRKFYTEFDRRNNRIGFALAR

inhibition [%] | Compound
22 | CC(C)C[C@@H](CO)NC(=O)[C@H](Cc1c[nH]cn1)NC(=O)[C@H](Cc1ccccc1)NC(=O)OCc1ccccc1 (HELM PEPTIDE1{[O=C(OCc1ccccc1)[*:2]].F.H.[CC(C)C[C@@H](CO)N[*:1]]}$$$$V2.0)

The compounds below were run against T2, Renin (Homo sapiens, UniProt P00797) (assay: Tested for the inhibition of human plasma renin).
T2 sequence (P00797 whole entry): T1 sequence (whole entry)
Method in brief: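 Lyophilized human plasma with 0.1% EDTA, incubated with phenylmethanesulfonyl fluoride, maleate buffer (pH 6.0) and inhibitor in 1% Tween 80/water vehicle, 90 min at 37 °C. Angiotensin I generated was measured by radioimmunoassay kit. Percent inhibition came from inhibitor versus control plasma renin activity. IC50 was estimated graphically from 3–4 inhibitor concentrations plotted on a semilog scale.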

IC50 [nM] | Compound
750 | CC(C)C[C@@H](C=O)NC(=O)[C@H](Cc1c[nH]cn1)NC(=O)[C@H](Cc1ccccc1)NC(=O)OCc1ccccc1 (Cbz-Phe-His-Leu-aldehyde)
220 | CC[C@H](C)[C@H](NC(=O)[C@@H](C[C@H](O)[C@H](CC(C)C)NC(=O)[C@H](Cc1c[nH]cn1)NC(=O)[C@H](Cc1ccccc1)NC(=O)OC(C)(C)C)C(C)C)C(=O)NCc1ccccn1
3400 | CC[C@H](C)CNC(=O)[C@H](C(C)C)[C@@H](O)[C@H](O)[C@H](CC(C)C)NC(=O)[C@H](Cc1c[nH]cn1)NC(=O)[C@H](Cc1ccccc1)NC(=O)OC(C)(C)C
3100 | CC[C@H](C)[C@H](NC(=O)[C@@H](CC(=O)[C@H](CC(C)C)NC(=O)[C@H](Cc1c[nH]cn1)NC(=O)[C@H](Cc1ccccc1)NC(=O)OC(C)(C)C)C(C)C)C(=O)NCc1ccccn1
350 | CC[C@H](C)[C@H](NC(=O)[C@H](C(C)C)[C@@H](O)[C@H](O)[C@H](CC(C)C)NC(=O)[C@H](Cc1c[nH]cn1)NC(=O)[C@H](Cc1ccccc1)NC(=O)OC(C)(C)C)C(=O)NCc1ccccn1
1000 | O=C(N[C@@H](Cc1cccc2ccccc12)C(=O)N[C@@H](Cc1c[nH]cn1)C(=O)N[C@@H](Cc1ccccc1)[C@@H](O)CO)OCc1ccccc1
80 | CC(C)C[C@@H](C=O)NC(=O)[C@H](Cc1c[nH]cn1)NC(=O)[C@H](Cc1cccc2ccccc12)NC(=O)OCc1ccccc1 (Cbz-[1Nal]-His-Leu-aldehyde)
2600 | CC(C)(C)OC(=O)N[C@@H](Cc1ccccc1)C(=O)N[C@@H](Cc1c[nH]cn1)C(=O)N[C@@H](Cc1ccccc1)[C@@H](O)CO
3600 | CC(C)C[C@@H](CO)NC(=O)[C@H](Cc1c[nH]cn1)NC(=O)[C@H](Cc1cccc2ccccc12)NC(=O)OCc1ccccc1 (Cbz-[1Nal]-His-[Leu(ol)])
